Assay results taken from publication PMC9918595 (Molecular imaging and biology, 2022).
Where “and” joins values, the source holds several entries; their conditions need not be identical. Equal entries are not always repeated. Entries after “also recorded” stand apart in the source; their conditions may differ. Where two headings read alike, the source gives them in different places.

Experiments:
[1] = LogD7.4 measurement, shake flask method; format: physicochemical; conditions: n-octanol / PBS pH 7.4, n = 3
[2] = Solubility of the radiotracer in dose formulation; format: physicochemical
[3] = Ex vivo biodistribution study; format: in vivo, Sprague Dawley rats; conditions: for Tracer uptake, Blood / Tracer uptake, Brain / Tracer uptake, Fat / Tracer uptake, Heart / Tracer uptake, Kidney / Tracer uptake, Lung / Tracer uptake, Muscle / Tracer uptake, Pancreas / Tracer uptake, Small intestine / Tracer uptake, Spleen / Tracer uptake, Thymus / Tracer uptake, Liver: iv, n = 4
TRPC5 [4] = biological target: T1, TRPC5 (Rattus norvegicus, UniProt Q8VD38); assay: In vitro autoradiography study of the rat brain; format: binding, Sprague Dawley rats
T1 sequence (Q8VD38 1-974): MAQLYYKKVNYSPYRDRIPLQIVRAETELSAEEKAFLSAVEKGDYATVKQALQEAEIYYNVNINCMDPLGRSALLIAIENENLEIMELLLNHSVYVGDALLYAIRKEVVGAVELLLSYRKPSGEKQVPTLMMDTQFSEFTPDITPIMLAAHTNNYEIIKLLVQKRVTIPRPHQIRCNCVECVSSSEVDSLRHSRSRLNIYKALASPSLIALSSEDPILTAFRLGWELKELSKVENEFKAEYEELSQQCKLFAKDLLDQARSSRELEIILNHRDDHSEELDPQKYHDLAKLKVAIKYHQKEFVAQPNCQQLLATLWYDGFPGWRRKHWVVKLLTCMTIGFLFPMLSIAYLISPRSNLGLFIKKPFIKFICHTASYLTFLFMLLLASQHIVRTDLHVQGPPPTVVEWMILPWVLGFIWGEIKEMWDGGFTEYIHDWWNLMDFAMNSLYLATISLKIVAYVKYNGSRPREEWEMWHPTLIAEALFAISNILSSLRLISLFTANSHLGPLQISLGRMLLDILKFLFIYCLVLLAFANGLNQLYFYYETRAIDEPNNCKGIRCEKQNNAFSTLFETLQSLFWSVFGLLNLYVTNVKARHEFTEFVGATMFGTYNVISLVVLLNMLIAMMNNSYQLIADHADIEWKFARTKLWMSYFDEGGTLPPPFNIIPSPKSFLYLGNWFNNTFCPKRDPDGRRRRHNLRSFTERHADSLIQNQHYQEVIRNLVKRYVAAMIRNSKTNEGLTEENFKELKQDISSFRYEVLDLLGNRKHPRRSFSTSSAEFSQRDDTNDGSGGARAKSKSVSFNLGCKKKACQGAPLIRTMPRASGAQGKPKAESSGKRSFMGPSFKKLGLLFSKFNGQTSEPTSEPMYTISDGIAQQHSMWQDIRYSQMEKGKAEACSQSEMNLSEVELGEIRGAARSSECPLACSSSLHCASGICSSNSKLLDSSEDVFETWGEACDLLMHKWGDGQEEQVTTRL

TRPC5 [5] = biological target: T2, TRPC5 (Mus musculus, UniProt Q9QX29); format: in vivo, 129S1/SvImJ mice; conditions: 129S1/SvImJ wild-type mice
T2 sequence (Q9QX29 1-975): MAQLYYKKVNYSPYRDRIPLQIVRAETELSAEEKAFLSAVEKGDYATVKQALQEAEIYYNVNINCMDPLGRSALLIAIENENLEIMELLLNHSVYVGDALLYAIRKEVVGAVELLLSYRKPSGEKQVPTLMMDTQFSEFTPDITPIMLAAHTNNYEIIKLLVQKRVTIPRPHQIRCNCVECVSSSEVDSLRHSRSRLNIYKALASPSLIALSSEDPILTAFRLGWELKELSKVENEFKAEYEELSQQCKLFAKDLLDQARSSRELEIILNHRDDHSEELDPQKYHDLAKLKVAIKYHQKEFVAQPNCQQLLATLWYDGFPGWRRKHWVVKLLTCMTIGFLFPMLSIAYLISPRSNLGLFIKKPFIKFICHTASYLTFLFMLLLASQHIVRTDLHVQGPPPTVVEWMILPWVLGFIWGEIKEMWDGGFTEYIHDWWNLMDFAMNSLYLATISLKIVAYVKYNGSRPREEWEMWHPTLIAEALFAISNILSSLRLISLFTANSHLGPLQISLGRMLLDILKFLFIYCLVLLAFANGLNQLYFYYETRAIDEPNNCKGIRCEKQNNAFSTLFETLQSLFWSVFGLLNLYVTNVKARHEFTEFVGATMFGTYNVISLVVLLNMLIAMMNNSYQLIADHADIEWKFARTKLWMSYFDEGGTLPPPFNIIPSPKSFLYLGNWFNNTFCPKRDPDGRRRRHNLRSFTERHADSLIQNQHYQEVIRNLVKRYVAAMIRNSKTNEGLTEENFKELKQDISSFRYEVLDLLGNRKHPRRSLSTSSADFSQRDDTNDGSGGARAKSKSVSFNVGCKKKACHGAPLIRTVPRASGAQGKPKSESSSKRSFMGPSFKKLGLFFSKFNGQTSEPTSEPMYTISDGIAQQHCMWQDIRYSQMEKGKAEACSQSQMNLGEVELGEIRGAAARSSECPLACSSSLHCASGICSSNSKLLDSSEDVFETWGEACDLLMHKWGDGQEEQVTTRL

TRPC5 [6] = format: in vivo, 129S1/SvImJ mice; conditions: 129S1/SvImJ TRPC5 knockout mice
TRPC5 [7] = assay: MicroPET brain study of the nonhuman primate; format: in vivo, cynomolgus macaques
Method in brief: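 Adult male cynomolgus macaques (9–10 kg), two tracer scans in each of two animals; fasted 12 h, ketamine (10–20 mg kg−1) plus glycopyrrolate ([…]) i.m., intubated, 0.8–2.0% isoflurane/oxygen. Venous catheter; 10 min positioning and 45 min attenuation transmission scans. IV bolus ~0.35 GBq (injected mass ~4.2 μg); 0–120 min dynamic scan (3×1, 4×2, 3×3, 20×5 min frames).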

human TRPC5 [8] = conditions: calcium flux assay; cited from earlier work
human TRPC5 [9] = conditions: whole-cell manual patched clamp assay; cited from earlier work
[10] = system: wide range of molecular targets including ion channels (TRPV, TRPM), receptors (dopamine D1 and D2, NMDA, TNF-α) and enzymes (acetylcholinesterase, tyrosine …); conditions: patch clamp assay; cited from earlier work
[11] = in vivo studies; cited from earlier work

SMILES: [11CH3]n1c(=O)n(CCCO)c(=O)c2c1nc(Oc1cccc(Cl)c1)n2Cc1ccc(Cl)cc1 [[^11C]HC070]
- logD7.4 [1]: 1.08 ± 0.04
- solubility ([2]; dose formulation, ethanol/saline): good solubility; also recorded: improved solubility in ethanol/saline medium
- residue retaining inside surface of a glass vial or a syringe ([2]; dose solution without Kolliphor HS15): little percentage of retaining was detected
- brain uptake ratio from 5 min to 60 min ([3]; SD rats, 5 min/60 min): 4.5
- Tracer uptake, Blood ([3]; SD rats, 5 min post injection): 0.13±0.02 %I.D./gram
- Tracer uptake, Brain ([3]; SD rats, 5 min post injection): 0.47±0.10 %I.D./gram
- Tracer uptake, Fat ([3]; SD rats, 5 min post injection): 0.07±0.02 %I.D./gram
- Tracer uptake, Heart ([3]; SD rats, 5 min post injection): 0.94±0.12 %I.D./gram
- Tracer uptake, Kidney ([3]; SD rats, 5 min post injection): 1.28±0.28 %I.D./gram
- Tracer uptake, Lung ([3]; SD rats, 5 min post injection): 0.72±0.07 %I.D./gram
- Tracer uptake, Muscle ([3]; SD rats, 5 min post injection): 0.12±0.01 %I.D./gram
- Tracer uptake, Pancreas ([3]; SD rats, 5 min post injection): 1.33±0.30 %I.D./gram
- Tracer uptake, Small intestine ([3]; SD rats, 5 min post injection): 1.16±0.11 %I.D./gram
- Tracer uptake, Spleen ([3]; SD rats, 5 min post injection): 0.73±0.17 %I.D./gram
- Tracer uptake, Thymus ([3]; SD rats, 5 min post injection): 0.47±0.08 %I.D./gram
- Tracer uptake, Blood ([3]; SD rats, 30 min post injection): 0.12±0.02 %I.D./gram
- Tracer uptake, Brain ([3]; SD rats, 30 min post injection): 0.18±0.01 %I.D./gram
- Tracer uptake, Fat ([3]; SD rats, 30 min post injection): 0.31±0.09 %I.D./gram
- Tracer uptake, Heart ([3]; SD rats, 30 min post injection): 0.33±0.03 %I.D./gram
- Tracer uptake, Kidney ([3]; SD rats, 30 min post injection): 0.46±0.03 %I.D./gram
- Tracer uptake, Liver ([3]; SD rats, 30 min post injection): 1.70±0.18 %I.D./gram
- Tracer uptake, Lung ([3]; SD rats, 30 min post injection): 0.41±0.07 %I.D./gram
- Tracer uptake, Muscle ([3]; SD rats, 30 min post injection): 0.17±0.02 %I.D./gram
- Tracer uptake, Pancreas ([3]; SD rats, 30 min post injection): 0.47±0.01 %I.D./gram
- Tracer uptake, Small intestine ([3]; SD rats, 30 min post injection): 3.01±0.23 %I.D./gram
- Tracer uptake, Spleen ([3]; SD rats, 30 min post injection): 0.20±0.02 %I.D./gram
- Tracer uptake, Thymus ([3]; SD rats, 30 min post injection): 0.24±0.02 %I.D./gram
- Tracer uptake, Blood ([3]; SD rats, 60 min post injection): 0.12±0.01 %I.D./gram
- Tracer uptake, Brain ([3]; SD rats, 60 min post injection): 0.09±0.02 %I.D./gram
- Tracer uptake, Fat ([3]; SD rats, 60 min post injection): 0.35±0.12 %I.D./gram
- Tracer uptake, Heart ([3]; SD rats, 60 min post injection): 0.20±0.03 %I.D./gram
- Tracer uptake, Kidney ([3]; SD rats, 60 min post injection): 0.33±0.05 %I.D./gram
- Tracer uptake, Liver ([3]; SD rats, 60 min post injection): 1.88±0.13 %I.D./gram
- Tracer uptake, Lung ([3]; SD rats, 60 min post injection): 0.23±0.07 %I.D./gram
- Tracer uptake, Muscle ([3]; SD rats, 60 min post injection): 0.13±0.02 %I.D./gram
- Tracer uptake, Pancreas ([3]; SD rats, 60 min post injection): 0.33±0.06 %I.D./gram
- Tracer uptake, Small intestine ([3]; SD rats, 60 min post injection): 3.01±1.71 %I.D./gram
- Tracer uptake, Spleen ([3]; SD rats, 60 min post injection): 0.13±0.01 %I.D./gram
- Tracer uptake, Thymus ([3]; SD rats, 60 min post injection): 0.13±0.03 %I.D./gram
- clearance from plasma ([3]; rats, ex vivo distribution): cleared from plasma primarily through hepatobiliary metabolism
- regional accumulation in rat brain sections (TRPC5 [4]; 1.11 MBq/slide, room temperature, 30 min): highest accumulation in the TRPC5-enriched colliculus, striatum, cortex, and thalamus regions
- binding specificity in rat brain sections (TRPC5 [4]; autoradiography with HC608 block): specifically binds TRPC5 sites in rat brain sections
- time of peak brain uptake (TRPC5 [5]): ~ 1.0 min
- peak brain uptake (SUV) (TRPC5 [5]; iv, 0-60 min dynamic PET, n = 3): 1.13 and ~ 1.13 and 1.13 ± 0.08
- time of peak brain uptake (TRPC5 [6]): ≤ 2 min
- regional brain uptake, prefrontal cortex (SUV) (TRPC5 [7]; macaque, highest regional radioactivity): 2.88
- fold higher brain uptake compared with [^11C]HC608 (TRPC5 [7]; macaque, initial time (5 min), average): 2.4 fold
- time of maximum brain uptake post-injection (TRPC5 [7]; male cynomolgus macaque): 3 to 5 min
- maximum total brain uptake (SUV) (TRPC5 [7]; male cynomolgus macaque, iv, 0-120 min dynamic PET): ~ 2.2 and 2.2

SMILES: Cn1c(=O)n(CCCO)c(=O)c2c1nc(Oc1cccc(OC(F)(F)F)c1)n2Cc1ccc(Cl)cc1 [HC608]
- blocking of [^11C]HC070 binding in rat brain sections (TRPC5 [4]; cold blocker at 1 μM): significantly reduced binding; also recorded: able to reduce the radioactivity signal in the tissue slides very well; also recorded: significantly blocked

SMILES: Cn1c(=O)n(CCCO)c(=O)c2c1nc(Oc1cccc(Cl)c1)n2Cc1ccc(Cl)cc1 [HC070]
- IC50 (human TRPC5 [8]): 9.3 nM
- IC50 (human TRPC5 [9]): 0.52 nM
- selectivity over a wide range of molecular targets [10]: at least 400 fold
- anxiolytic and antidepressant function [11]: carries anxiolytic and antidepressant function
- oral bioavailability [11]: orally bioavailable
